Consider 8 compounds from ChEMBL document CHEMBL1122925 (J Med Chem, 1985).

Structures are written as SMILES. pIC50: −log10 of the molar value. Several values for one entry are separate records, joined by “and”; a condition that tells them apart may be missing. Equal entries are not always repeated. Bounds are passed on as bounds.

Assay [1] concerns Vero. As to the kind of experiment: The concentration required to inhibit the growth of viral plaques by 50% of control in plaque reduction assay. It is filed as functional, cell-based. The settings on record: Chlorocebus sabaeus. Summed up:
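HSV-1 plaque-reduction assay, H29 strain for most values and Mac strain for some. IC50 is the concentration that inhibits viral plaque growth by 50% relative to controls.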
For orientation: Plaque reduction counts the foci of infection that form in a cell layer.

The subject of assay [2] is Thymidine kinase (Human herpesvirus 1). As to the kind of experiment: Ability (300 uM) to compete with 150 uM of [14C]ACV for binding sites on viral enzyme (HSV-1 TK). The settings on record: Human alphaherpesvirus 1.
For assay [3] the test system is unchanged. As to the kind of experiment: Relative substrate velocity was evaluated by using HSV-1 TK assay. The settings on record: Human alphaherpesvirus 1.
Assay [4] has the same test system. As to the kind of experiment: Ability (300 uM) to compete with 150 uM of [14C]ACV for binding sites on viral enzyme, Mac strain (HSV-1 TK). The following applies: Human alphaherpesvirus 1.
The target of assay [5] is T1, Thymidine kinase (Human alphaherpesvirus 1) (UniProt Q9QNF7).
T1 sequence (whole entry): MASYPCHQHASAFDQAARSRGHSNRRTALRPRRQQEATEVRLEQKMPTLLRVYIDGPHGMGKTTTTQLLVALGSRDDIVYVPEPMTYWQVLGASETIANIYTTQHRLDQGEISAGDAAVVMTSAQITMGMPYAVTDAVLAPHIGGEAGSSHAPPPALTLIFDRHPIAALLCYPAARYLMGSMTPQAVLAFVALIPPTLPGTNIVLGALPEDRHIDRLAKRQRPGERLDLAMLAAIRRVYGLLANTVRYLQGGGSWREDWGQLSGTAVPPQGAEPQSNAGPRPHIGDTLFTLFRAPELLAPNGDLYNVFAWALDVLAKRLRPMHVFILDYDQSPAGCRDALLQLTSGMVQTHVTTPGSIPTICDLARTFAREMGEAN
As to the kind of experiment: Relative substrate velocity was evaluated by using HSV-1 TK assay.

In assay [6] the test system is Vero. As to the kind of experiment: Zone of inhibition of plaque formation in vero cells inoculated with HSV-1 virus along with disks containing 50 ug of compound; 11-50 mm zone of inhibition. It is filed as functional, Chlorocebus sabaeus. Summed up:
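HSV-1 plaque-inhibition test in Vero cells, H29 strain for most values and Mac strain for some. Disks carry 50 μg of test compound. The read-out is the diameter of the zone without plaque formation, and a zone of 11–50 mm is scored (+).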

The test system of assay [7] is Thymidine kinase (Human herpesvirus 1). As to the kind of experiment: Relative substrate velocity was evaluated against Mac strain by using HSV-1 TK assay. The following applies: Human alphaherpesvirus 1.
Assay [8] has the same test system. As to the kind of experiment: Relative substrate velocity was evaluated against H29 strain by using HSV-1 TK assay. The following applies: Human alphaherpesvirus 1.
Assay [9] has the same test system. As to the kind of experiment: Ability (300 uM) to compete with 150 uM of [14C]ACV for binding sites on H29 strain viral enzyme (HSV-1 TK). The settings on record: Human alphaherpesvirus 1.

Broadly, the pIC50 is −log10 of the IC50, conventionally taken in molar units. A high value points to a small IC50. The compound `Nc1nc2c(ncn2COCCO)c(=O)[nH]1` [ACYCLOVIR] showed a pIC50 in the assay on Vero [1] of 7.00.
By inhibition is commonly meant the percentage by which the read-out fell short of the control. Low values mean little suppression, high ones strong suppression. With `Nc1nc2c(cnn2COCCO)c(=O)[nH]1`, in assay [2], the inhibition is 0%.
Turning to `Nc1nc(O)c2ccn(COCCO)c2n1`, in [3], the Relative substrate velocity was found to be 3%. The same compound came in with an inhibition in assay [4] of 6%.
In the case of `NC(=O)c1ncn(COCCO)c1N`, the inhibition in assay [2] was determined as 1%.
In turn, `NC(=O)c1ncn(COCCO)n1` showed a pIC50 with Vero [1] below 3.70. The inhibition in assay [2] was 0%.
Regarding `Nc1nc(=O)ccn1COCCO`, in [3], the Relative substrate velocity was below 3%. The inhibition in assay [2] came to 0%; in assay [4], 7%.
As to `Nc1nc(O)c2cc3ncn(COCCO)c3cc2n1`, in assay [5], the Relative substrate velocity was below 3%. In [2], this compound came in with an inhibition of 24%.
`Nc1nc(O)c2nnn(COCCO)c2n1` returned a Zone of inhibition in the assay on Vero [6] of 11. Besides, the pIC50 with Vero [1] is 3.89. Besides, the Relative substrate velocity in assay [7] was 5% and 9%; in assay [8] it was 9%. Further, the inhibition in assay [9] turned out to be 27%; in assay [4], 23%.
